# Published values from different studies.
# Compare with care: the assays were run in different laboratories.
# Target: Serine/threonine-protein kinase 26 (STK26, Homo sapiens, UniProt Q9P289)
Compound,effect on,mode,method,concentration,measurement,result
Cc1nccc(COC(=O)N2C[C@@H]3[C@@H](CNC(=O)c4ccc5[nH]nnc5c4)[C@@H]3C2)n1,cell-free assay,,competition with immobilised ligand,1 µM,remaining binding,77%
F[C@@H]1CCN(c2nccc(-c3cnn4ncccc34)n2)C1,cell-free assay,,,1 µM,remaining signal,100%
O=C(Nc1cnn(-c2csc(C(=O)NC3COC3)c2)c1)Nc1ccccc1Cl,enzyme activity,inhibitor,,5 µM,remaining activity,98.3%
COc1cc(-c2cc(-c3ccc(N4CCNCC4)cc3)cnc2C)cc(OC)c1OC,enzyme activity,inhibitor,,1 µM,inhibition,12%
CN(c1nccc(-c2cnn3ncccc23)n1)C1CC1,cell-free assay,,,1 µM,remaining signal,100%
COc1cc(-c2cc(-c3ccc(N4CCNCC4)cc3)cnc2N)cc(OC)c1OC,enzyme activity,inhibitor,,0.1 µM,inhibition,0%
COc1cc(Cl)c(C(=O)N[C@@H](CN[C@H]2CC[C@@H](N)CC2)Cc2ccc(C#N)cc2)cc1-c1ccc(CN[C@H](C)c2ccc(C)cc2)o1,enzyme activity,inhibitor,,1 µM,remaining activity,94%
N[C@@H]1CCN(c2nccc(-c3cnn4ncccc34)n2)C1,cell-free assay,,,1 µM,remaining signal,100%
COc1cc(Nc2cnc(C#N)c(O[C@H](C)CN(C)C)n2)ncc1-c1cnn(C)c1,enzyme activity,inhibitor,radiometric,10 µM,remaining activity,42%
O=C(NCCCNc1nc(Nc2cccc(NC(=O)N3CCCC3)c2)ncc1I)c1cccs1,enzyme activity,inhibitor,,1 µM,inhibition,-93%
CCCS(=O)(=O)Nc1ccc(F)c(C(=O)c2c[nH]c3ncc(-c4ccc(Cl)cc4)cc23)c1F,enzyme activity,inhibitor,,1 µM,inhibition,< 10%
O=C1Nc2ccc(Cl)cc2C1=Cc1cc(Cl)c(O)c(Cl)c1,cell-free assay,,,0.5 µM,remaining signal,101%
CCCCNc1ncc2c(-c3ccc(F)cc3)nn(C[C@H]3CC[C@H](N)CC3)c2n1,target engagement in cells,inhibitor,chemoproteomics,20 mM,inhibition,1.8%
CN1CCC2(CC1)NC(=O)c1c(c3ccc(Cl)c(Cl)c3n1C)C2C#N (racemic),thermal stability,,DSF,10 µM,ΔTm,1.7 °C
CN(C)c1nccc(-c2cnn3ncccc23)n1,cell-free assay,,,1 µM,remaining signal,100%
NS(=O)(=O)c1cc(NC(=O)Cc2ccccc2)ccc1Oc1cccc(Cl)c1,cell-free assay,,competition with immobilised ligand,1 µM,remaining binding,99%
CN(C)c1nccc(-c2cnc3ncccn23)n1,cell-free assay,,,1 µM,remaining signal,68%
Cn1c2c(Cl)c(Cl)ccc2c2cc(N)[nH]c(=O)c21,thermal stability,,DSF,10 µM,ΔTm,1.5 °C
Cc1ccc(C(=O)Nc2ccc(CN3CCN(C)CC3)c(C(F)(F)F)c2)cc1C#Cc1cnc2cccnn12,enzyme activity,inhibitor,,23.5 nM,remaining activity,86%
FC(F)(F)Oc1cccc(-c2cnc3ccc(-c4ccncc4)nn23)c1,enzyme activity,inhibitor,radiometric,5 µM,activity vs control,87%
COc1cc2ncnc(Nc3ccc(Oc4ccccc4)c(C)c3C)c2cc1OC,enzyme activity,inhibitor,,1 µM,inhibition,21%
Oc1cccc(-c2nc(N3CCOCC3)c3oc4ncccc4c3n2)c1,enzyme activity,inhibitor,,10 µM,remaining activity,114%
CC(C)(O)[C@H]1CC[C@H](Nc2ccc3ncc(-c4cccc(C(F)(F)F)c4)n3n2)CC1,enzyme activity,inhibitor,,1 µM,remaining activity,109%
CC(C)(C)C(=O)c1sc(NC2CCCCC2)nc1N,enzyme activity,inhibitor,,10 µM,remaining activity,90%
CCC(=O)N[C@H]1CC[C@@H](C(=O)N(C)c2ccc(-c3nc4ccccc4o3)cc2)C1,cell-free assay,,competition with immobilised ligand,1 µM,remaining binding,76%
CC(C)(C)c1nc(-c2cccc(NS(=O)(=O)c3c(F)cccc3F)c2F)c(-c2ccnc(N)n2)s1,enzyme activity,inhibitor,radiometric,1 µM,remaining activity,103%
COc1cccc2c(NCc3ccccc3)nc(-n3c(N)nc4ccccc43)nc12,target engagement in cells,inhibitor,chemoproteomics,20 mM,inhibition,31.1%
Cc1ccc(NC(=O)c2ccc(C)c(C(F)(F)F)c2)cc1C#Cc1nn(C2CCC(O)CC2)c2ncnc(N)c12 (stereo not drawn),cell-free assay,,,10 µM,remaining signal,73%
Oc1ccc(-c2nc(-c3ccncc3)c(-c3ccc(F)cc3)[nH]2)cc1,cell-free assay,,,0.5 µM,remaining signal,101%
N#CC1(c2ccccn2)CCN(Cc2cc(C(=O)N3CCCC3)c(=O)n3ccccc23)CC1,cell-free assay,,competition with immobilised ligand,1 µM,remaining binding,100%
CN(C)C1CCN(CC#Cc2nn(C3CCCC3)c3nc(NCc4ccccc4)ncc23)C1 (stereo not drawn),enzyme activity,inhibitor,FRET,0.1 µM,inhibition,9%
CN(C)C(=O)Cn1cc(-c2nc(C3(c4ccc(-c5cnc(N)nc5)cc4)CC3)no2)cn1,cell-free assay,,competition with immobilised ligand,1 µM,remaining binding,89%
CC1CCCN1c1nccc(-c2cnn3ncccc23)n1 (stereo not drawn),cell-free assay,,,1 µM,remaining signal,100%
CS(=O)(=O)N1CCCC(NC(=O)[C@H](CCC2CCCCC2)NC(=O)c2ccc(CNc3ncnc4c3nnn4-c3ccccc3)cc2)C1 (stereo partly drawn),cell-free assay,,competition with immobilised ligand,0.1 µM,remaining binding,92%
N#CC1c2c([nH]c3c(Cl)c(Cl)ccc23)C(=O)NC12CCCCC2 (racemic),thermal stability,,DSF,10 µM,ΔTm,0.1 °C
c1ccc(N2CCN(Cc3nc4ccccc4[nH]3)CC2)nc1,binding,,competition with immobilised ligand,1 µM,remaining binding,100%
Cn1c2c(c3ccc(Cl)c(Cl)c31)C(C#N)C1(CCNCC1)NC2=O (racemic),thermal stability,,DSF,10 µM,ΔTm,-0.5 °C
C[C@H](c1ccc(F)cc1)N(Cc1cccc(C(=O)O)c1)C(=O)c1cnc2ccccc2c1,cell-free assay,,competition with immobilised ligand,1 µM,remaining binding,79%
FC(F)c1nc2ccccc2n1-c1nc(N2CCOCC2)nc(N2CCOCC2)n1,enzyme activity,inhibitor,,10 µM,remaining activity,88%
